Source: PMC4854730 (The Journal of Experimental Medicine, 2016)

Tests used:
[1] = Compound E and XR9576 levels in brain tissue; assay type: in vivo, mouse; conditions: LC-MS
In short: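 Brain hemispheres were homogenised by shaking with a steel ball (5 min, 20 Hz) in 45% methanol/45% acetonitrile/8% water/2% formic acid containing 1 µM internal standard, at 200 mg/ml. Extracts were centrifuged, filtered (0.8 µm) and run on capillary LC-MS (PLRPS column; water/acetonitrile gradient with 0.1% formic acid). Levels were quantified from internal-standard-normalised peak areas against an external curve prepared in control mouse brain extract.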

ISF Aβ40 = experiment: baseline ISF Aβ40 in hippocampus measured with calibrated Aβ40 MIE; assay type: in vivo, APP/PS1 mice; conditions: 60 min after XR9576 80 mg/kg; n = 8; mean ± SEM; control mice 99.12 ± 19.28 (n = 15); P = 0.008
[2] = test system: mRNA of genes related to APP processing or Aβ clearance; experiment: qRT-PCR of APP processing and Aβ clearance genes in brain; assay type: in vivo, mouse; conditions: 2 h after 80 mg/kg i.v.; cortex; n = 6/group; P = 0.08-0.94
In short: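 3-month-old mice received the Pgp inhibitor (80 mg/kg i.v.) or vehicle (5% dextrose) and were killed 2 h later. Cortical total RNA was reverse transcribed and run by SYBR Green qPCR with dissociation-curve checks. Genes were APP, PSEN1/2, nicastrin, APH-1, BACE1, ADAM10/17, Pgp, LRP1, IDE, NEP, MMP2 and MMP9. Levels were derived by ΔΔCt against mouse GAPDH and compared by t tests corrected for multiple comparisons.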

LRP1 = LRP1 protein levels in brain tissue; assay type: in vivo, mouse; conditions: after XR9576 administration; n = 9/group; P = 0.35
P-glycoprotein (Pgp) = conditions: rodents; ref Bankstahl et al., 2008; cited from earlier work
ISF Aβ = experiment: in vivo microdialysis of ISF Aβ during isoflurane anesthesia; parameters: species or system mouse; conditions: first 3 h of isoflurane anesthesia, n = 4, not significant, P = 0.135

In the case of `COc1cc2c(cc1OC)CN(CCc1ccc(NC(=O)c3cc(OC)c(OC)cc3NC(=O)c3cnc4ccccc4c3)cc1)CC2` [XR9576], the “XR9576 level in brain tissue” value ([1]; 1 h after injection, mouse brain extract, mean ± SEM) is reported as 533.0 ± 68.11 µM, the “absolute baseline concentration of ISF Aβ40” value (ISF Aβ40) is reported as 283.9 ± 80.38 and the “mRNA expression levels in the brain” value [2] is reported as “did not find significant differences”. The “LRP1 protein levels in hippocampus” value (LRP1) was “did not change” and the “time of maximum inhibition of Pgp activity after injection” value (P-glycoprotein (Pgp)) was 30 min.

In the case of `FC(F)OC(Cl)C(F)(F)F` (stereo not shown) [isoflurane], the “decrease of ISF Aβ levels” value (ISF Aβ) is reported as 14%.

With `C[C@H](NC(=O)Cc1cc(F)cc(F)c1)C(=O)N[C@H]1N=C(c2ccccc2)c2ccccc2N(C)C1=O` [Compound E] the “Compound E level in brain tissue” value ([1]; within 5 min after intraperitoneal injection (30 mg/kg)) was 395 nM.
